Activity calls are given as the source filed them. The calls are words filed in the database; no cut-off is given here.
What was measured:
NCI-H460 [1] = assay: Antiproliferative activity against human NCI-H460 cells using 1% DMSO/water compound formulation after 72 hrs by MTT assay; assay type: functional, cell-based; conditions: NCI-H460, 72 h
In short: (§1)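 MTT anti-proliferation on NSCLC lines. Compounds dissolved in DMSO, diluted with water to 1% DMSO, then into growth medium (max 0.032% DMSO on cells); or dissolved in 10% (w/v) 2-HPβCD in water, then diluted (max 0.008% w/w 2-HPβCD in wells; vehicle controls at 0.008%). IC50 = concentration giving 50% loss of viability versus control cells. Cisplatin dissolved in water with stirring.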

NCI-H460 [2] = assay: Antiproliferative activity against human NCI-H460 cells using 10% 2-HPbetaCD compound formulation after 72 hrs by MTT assay; assay type: functional, cell-based; conditions: NCI-H460, 72 h; in short: as §1
A549 [3] = assay: Antiproliferative activity against human A549 cells using 1% DMSO/water compound formulation after 72 hrs by MTT assay; assay type: functional, cell-based; conditions: A549, 72 h; in short: as §1
A549 [4] = assay: Antiproliferative activity against human A549 cells using 10% 2-HPbetaCD compound formulation after 72 hrs by MTT assay; assay type: functional, cell-based; conditions: A549, 72 h; in short: as §1
HCC827 = assay: Antiproliferative activity against human HCC827 cells using 1% DMSO/water compound formulation after 72 hrs by MTT assay; assay type: functional, cell-based; conditions: HCC827, 72 h; in short: as §1
[5] = Aqueous solubility of the compound in water; assay type: physicochemical; conditions: buffer
[6] = Solubility of the compound in 1% DMSO/water solution; assay type: physicochemical; conditions: buffer
NCI-H1975 = assay: Potency index, ratio of compound cisplatin IC50 to compound IC50 for human NCI-H1975 cells using 1% DMSO/water compound formulation; assay type: functional
[7] = Solubility of the compound in 10% 2-HPbetaCD/water solution; assay type: physicochemical; conditions: buffer
EKVX = assay: Growth inhibition of human EKVX cells assessed as cell growth at 10 uM after 24 hrs by SRB assay relative to control; assay type: functional; conditions: read-out: Activity
In short: (§2)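 NCI DTP one-dose screen: cells plated at density set by doubling rate, incubated overnight, then exposed to compound at 10 μM for 24 hours. Growth percentage from protein density at end versus start of experiment, relative to initial cell number.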

HOP-62 = assay: Growth inhibition of human HOP62 cells assessed as cell growth at 10 uM after 24 hrs by SRB assay relative to control; assay type: functional; conditions: HOP-62, 24 h, read-out: Activity; in short: as §2
NCI-H226 [8] = assay: Growth inhibition of human NCI-H226 cells assessed as cell growth at 10 uM after 24 hrs by SRB assay relative to control; assay type: functional; conditions: NCI-H226, 24 h, read-out: Activity; in short: as §2
NCI-H322M [9] = assay: Growth inhibition of human NCI-H322M cells assessed as cell growth at 10 uM after 24 hrs by SRB assay relative to control; assay type: functional; conditions: read-out: Activity; in short: as §2
NCI-H460 [10] = assay: Growth inhibition of human NCI-H460 cells assessed as cell growth at 10 uM after 24 hrs by SRB assay relative to control; assay type: functional; conditions: NCI-H460, 24 h, read-out: Activity; in short: as §2
NCI-H522 = assay: Growth inhibition of human NCI-H522 cells assessed as cell growth at 10 uM after 24 hrs by SRB assay relative to control; assay type: functional; conditions: NCI-H522, 24 h, read-out: Activity; in short: as §2
A549 [11] = assay: Growth inhibition of human A549 cells after 24 hrs by SRB assay; assay type: functional; conditions: A549, 24 h
HOP-92 = assay: Growth inhibition of human HOP92 cells after 24 hrs by SRB assay; assay type: functional; conditions: HOP-92, 24 h
NCI-H226 [12] = assay: Growth inhibition of human NCI-H226 cells after 24 hrs by SRB assay; assay type: functional; conditions: NCI-H226, 24 h
NCI-H322M [13] = assay: Growth inhibition of human NCI-H322M cells after 24 hrs by SRB assay; assay type: functional
NCI-H460 [14] = assay: Induction of apoptosis in human NCI-H460 cells assessed as morphological changes at 40 uM up to 3 hrs by Annexin V-FITC/propidium iodide staining based fluorescence microscopic method; assay type: functional, cell-based
NCI-H460 [15] = assay: Induction of apoptosis in human NCI-H460 cells at 40 uM up to 1 hr using 1% DMSO/water compound formulation by Annexin V-FITC/propidium iodide staining based fluorescence microscopic method; assay type: functional, cell-based
NCI-H460 [16] = assay: Induction of apoptosis in human NCI-H460 cells at 40 uM up to 12 hrs using 10% 2HPbetaCD/water compound formulation by Annexin V-FITC/propidium iodide staining based fluorescence microscopic method; assay type: functional, cell-based
In short: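 Annexin V-FITC/propidium iodide staining of H460 cells in 6-well plates. Compound given in 10% (w/v) 2-HPβCD aqueous solution. Imaged at 12, 14, 17 and 20 h with 20× objective as merged transmitted, green and red channels. Controls: 2-HPβCD and cisplatin, 20 h.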

Bos taurus = organism: Bos taurus; assay: Inhibition of ethidium bromide binding to calf thymus DNA assessed as at 13.3 uM using 1% DMSO/water compound formulation by spectrofluorometric method
NCI-H460 [17] = assay: Disruption of mitochondrial membrane potential in human NCI-H460 cells at 40 uM up to 1 hr […] by JC1/DAPI staining based confocal microscopic method; assay type: functional, cell-based
NCI-H460 [18] = assay: Disruption of mitochondrial membrane potential in human NCI-H460 cells at 20 uM up to 30 mins using […] by JC1/DAPI staining based confocal microscopic method; assay type: functional, cell-based
Mus musculus [19] = assay: Acute toxicity in C57BL/6 mouse assessed as weight loss at 20 mg/kg, ip administered as 20% 2HPbetaCD formulation; assay type: organism-based; conditions: in vivo
In short: (§3)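 Female/male not stated; C57BL/6 mice received 20 mg/kg IP on day zero in 100 μL of 20% (w/v) 2-HPβCD, then a second 15 mg/kg IP dose on day fourteen. Vehicle controls got 100 μL of 20% 2-HPβCD IP on days 0, 7, 14, 21, 25 and 29. Body weight and behaviour were monitored throughout, with survival plotted Kaplan-Meier.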

Mus musculus [20] = assay: Acute toxicity in C57BL/6 mouse assessed as weight regain at 20 mg/kg, ip administered as 20% 2HPbetaCD formulation measured on day 4 to 14 post dose; assay type: organism-based; conditions: in vivo; in short: as §3
Mus musculus [21] = assay: Acute toxicity in C57BL/6 mouse assessed as weight loss at 20 mg/kg, ip administered as 20% 2HPbetaCD formulation on day 1 followed by redosing with 15 mg/kg, ip on day 14 relative to control; assay type: organism-based; conditions: in vivo
In short: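 C57BL/6 mice given IP 100 μL of 20 mg/kg (based on 20 g mean mass) in 20% w/v 2-HPβCD on day 0, then 15 mg/kg on day 14. Vehicle mice received 2-HPβCD on days 0, 7, 14, 21, 25 and 29. Body weight, behaviour and survival monitored.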

Mus musculus [22] = assay: Acute toxicity in C57BL/6 mouse assessed as lethargic movement at 20 mg/kg, ip administered as 20% 2HPbetaCD formulation on day 1 followed by redosing with 15 mg/kg, ip on day 14 measured on day 15 post first dose; assay type: organism-based; conditions: in vivo; in short: as §3
[23] = read-out: LC50 (the source's name)

## CCc1n(Cc2ccc3ccccc3c2)cc[n+]1Cc1ccc2ccccc2c1.[Br-]
NCI-H460 [1]
  IC50: 920 nM
NCI-H460 [2]
  IC50: 990 nM
A549 [3]
  IC50: 2630 nM
A549 [4]
  IC50: 2340 nM
HCC827
  IC50: 1150 nM
[5]
  solubility: < 500 µg/mL
[6]
  solubility: Soluble
NCI-H1975
  Ratio IC50: 15
[7]
  solubility: > 4400 µg/mL
EKVX
  growth at 10 µM: 11.9%
HOP-62
  growth at 10 µM: 11.9%
NCI-H226 [8]
  growth at 10 µM: 6.75%
NCI-H322M [9]
  growth at 10 µM: 44.3%
NCI-H460 [10]
  growth at 10 µM: 5.54%
NCI-H522
  growth at 10 µM: -25.4%
A549 [11]
  GI50: 2590 nM
  TGI: 13900 nM
A549 [11]; [23]
  CC50: 57900 nM
HOP-92
  GI50: 338 nM
  TGI: 1770 nM
HOP-92; [23]
  CC50: 1770 nM
NCI-H226 [12]
  GI50: 1080 nM
  LC50: 3820 nM
  TGI: 3820 nM
NCI-H322M [13]
  GI50: 2120 nM
  LC50 (lethal concentration 50%): 6710 nM
  TGI: 6710 nM
NCI-H460 [14]
  Activity: inactive
NCI-H460 [15]
  Activity: Active
NCI-H460 [16]
  Activity: inactive
Bos taurus
  inhibition: inactive
NCI-H460 [17]
  Activity: Active
NCI-H460 [18]
  Activity: Active
Mus musculus [19]
  Activity: Toxic
Mus musculus [20]
  Activity: Toxic
Mus musculus [21]
  Activity: 6%
Mus musculus [22]
  Activity: Toxic

From ChEMBL document CHEMBL4002637, “Synthesis, characterization, in vitro SAR and in vivo evaluation of N,N'bisnaphthylmethyl 2-alkyl substituted imidazolium salts against NSCLC” (Bioorg Med Chem Lett, 2017)
